# Assay results collected from several papers.
# Target: Dual specificity tyrosine-phosphorylation-regulated kinase 2 (DYRK2, Homo sapiens, UniProt Q92630)
# One construct used (Q92630 1-601): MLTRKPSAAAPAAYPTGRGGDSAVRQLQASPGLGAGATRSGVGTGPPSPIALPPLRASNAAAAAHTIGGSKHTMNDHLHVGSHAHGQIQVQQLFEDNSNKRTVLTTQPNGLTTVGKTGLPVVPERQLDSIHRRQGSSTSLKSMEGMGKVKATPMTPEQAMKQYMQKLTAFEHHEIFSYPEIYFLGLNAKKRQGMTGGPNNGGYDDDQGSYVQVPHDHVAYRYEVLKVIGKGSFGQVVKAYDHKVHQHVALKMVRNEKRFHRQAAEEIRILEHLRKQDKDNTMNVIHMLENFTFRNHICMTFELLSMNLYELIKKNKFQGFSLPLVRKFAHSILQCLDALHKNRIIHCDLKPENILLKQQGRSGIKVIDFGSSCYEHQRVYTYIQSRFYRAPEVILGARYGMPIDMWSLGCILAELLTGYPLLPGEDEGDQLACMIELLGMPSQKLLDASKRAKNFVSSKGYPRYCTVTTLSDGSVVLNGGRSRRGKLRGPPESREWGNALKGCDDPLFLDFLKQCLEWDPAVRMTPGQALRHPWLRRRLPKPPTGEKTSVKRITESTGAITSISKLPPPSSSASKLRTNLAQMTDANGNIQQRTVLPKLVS
Compound,test,conditions,quantity,result
O=C(O)c1ccc2c(c1)nc(NCCc1ccccc1)c1ncncc12,"enzyme activity, inhibitor, radiometric",1 µM,remaining activity,45%
CS(=O)(=O)CCNCc1ccc(-c2ccc3ncnc(Nc4ccc(OCc5cccc(F)c5)c(Cl)c4)c3c2)o1,cell-free assay,0.5 µM,remaining signal,102%
CNCc1ccccc1-c1csc([C@H](C)Nc2nc(C)nc3cc(OC)c(OC)cc23)c1,"cell-free assay, competition with immobilised ligand",1 µM,remaining binding,96%
Cn1cncc1C1=CN(c2ncnc3[nH]cnc23)CCS1,"enzyme activity, inhibitor, radiometric",2 µM,inhibition,91.2%
CN1CC(Oc2cnc(C#N)cc2-c2ccn3nc(NC(=O)C4CC4)cc3c2)C1,"enzyme activity, inhibitor",1 µM,inhibition,3%
O=C(O)c1ccc2c(c1)nc(NCCc1cccc(Cl)c1)c1ccncc12,"enzyme activity, inhibitor, radiometric",1 µM,remaining activity,29%
COc1cc(/C=C/C(=O)CC(=O)/C=C/c2ccc(O)c(OC)c2)ccc1O,"enzyme activity, inhibitor",1 µM,activity vs control,5%
Cc1cc(NC(=O)c2cccc(S(F)(F)(F)(F)F)c2)cc(-n2ccn3nc(-c4cccnc4)cc23)c1,"cell-free assay, competition with immobilised ligand",1 µM,remaining binding,100%
Nc1ncnc2occ(-c3ccc(NC(=O)Nc4cc(C(F)(F)F)ccc4F)cc3)c12,"cell-free assay, inhibitor",20 µM,remaining signal,19%
NS(=O)(=O)c1cc(NC(=O)C2(c3ccccc3Cl)CC2)ccc1Oc1cccc(Cl)c1,"cell-free assay, competition with immobilised ligand",1 µM,remaining binding,81%
O=C(O)c1ccc2c(c1)nc(Nc1cccc(F)c1)c1ncncc12,"enzyme activity, inhibitor, radiometric",1 µM,remaining activity,33%
Cc1nc(Cc2cccc(C(F)(F)F)c2)sc1-c1ccc(C(N)=O)nc1,"cell-free assay, competition with immobilised ligand",1 µM,remaining binding,90%
CC/C(=N\NC(=O)NCc1cccc(O)c1)c1ccc(O)c(C)c1O,"enzyme activity, inhibitor",0.1 µM,inhibition,-0.2%
Cc1ccc(Nc2nccc(N(C)c3ccc4c(C)n(C)nc4c3)n2)cc1S(N)(=O)=O,"enzyme activity, inhibitor",0.3 µM,inhibition,-8%
FC(F)(F)Oc1cccc(-c2cnc3ccc(-c4ccncc4)nn23)c1,"enzyme activity, inhibitor, radiometric",1 µM,activity vs control,52%
CN(C)CC#Cc1ccc(OCCCc2sc(N3CCc4cccc(C(=O)Nc5nc6ccccc6s5)c4C3)nc2C(=O)O)c(F)c1,"cell-free assay, competition with immobilised ligand",1 µM,remaining binding,100%
Cn1cnc(Br)c1C1=CN(c2ncnc3[nH]cnc23)CCS1,"enzyme activity, inhibitor, radiometric",2 µM,inhibition,98.3%
NS(=O)(=O)c1cc(NC(=O)Cc2ccccc2)ccc1Oc1cccc(Cl)c1,"cell-free assay, competition with immobilised ligand",1 µM,remaining binding,100%
O=C(O)c1ccc2c(c1)nc(NCCc1cccc(F)c1)c1ncncc12,"enzyme activity, inhibitor, radiometric",1 µM,remaining activity,52%
COc1ccc(COc2ccc(Cc3cnc(N)nc3N)cc2OC)cc1,cell-free assay,0.5 µM,remaining signal,105%
COc1cccc(Nc2nc3cc(C(=O)O)ccc3c3cnccc23)c1,"enzyme activity, inhibitor, radiometric",1 µM,remaining activity,14%
O=C(O)[C@H]1[C@H](Cn2nnc3ccccc3c2=O)CC[C@@H]1C(=O)c1ccc(OCCC2CCOCC2)cc1,"cell-free assay, competition with immobilised ligand",1 µM,remaining binding,93%
O=C(O)c1ccc2c(c1)nc(Nc1ccccc1)c1ncncc12,"enzyme activity, inhibitor, radiometric",1 µM,remaining activity,54%
CCN(CC)CCNC(=O)c1c(C)[nH]c(/C=C2\C(=O)Nc3ccc(F)cc32)c1C,"enzyme activity, inhibitor",10 µM,inhibition,36%
O=C(O)c1ccc2c(c1)nc(Nc1ccc(F)c(Cl)c1)c1ccncc12,"enzyme activity, inhibitor, radiometric",1 µM,remaining activity,5%
O=C(O)c1cc(-c2ccc(C3CCNCC3)cc2)c2ccc(-c3ccc(C(F)(F)F)cc3)cc2c1,"cell-free assay, competition with immobilised ligand",1 µM,remaining binding,100%
O=C(O)c1ccc2c(c1)nc(Nc1ccccc1Cl)c1ncncc12,"enzyme activity, inhibitor, radiometric",1 µM,remaining activity,60%
C[S+]([O-])c1ccc(-c2nc(-c3ccncc3)c(-c3ccc(F)cc3)[nH]2)cc1 (stereo not shown),cell-free assay,0.5 µM,remaining signal,98.7%
